Assay results taken from ChEMBL document CHEMBL1129251 (J Med Chem, 1996).

Experiments:
[1] = alpha 2 antagonistic adrenoceptor activity in human blood platelets Potency ratio: IC50(medetomidine)/IC50(analog); type: functional
Procedure, shortened: (§1)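 Inhibition of epinephrine (30-100 µM)-induced primary-wave aggregation in aspirin (1 mM)-treated human platelet-rich plasma, with inhibitor added 1 min before agonist.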

[2] = molecular target: T1, Adrenergic receptor alpha-2 (Rattus norvegicus, UniProt P22086+P19328+P22909); assay: Alpha-2 adrenergic receptor binding affinity was tested against membrane preparations of rat brain using 0.2 nM [3H]rauwolscine as radioligand
T1 sequence (P22086 whole entry): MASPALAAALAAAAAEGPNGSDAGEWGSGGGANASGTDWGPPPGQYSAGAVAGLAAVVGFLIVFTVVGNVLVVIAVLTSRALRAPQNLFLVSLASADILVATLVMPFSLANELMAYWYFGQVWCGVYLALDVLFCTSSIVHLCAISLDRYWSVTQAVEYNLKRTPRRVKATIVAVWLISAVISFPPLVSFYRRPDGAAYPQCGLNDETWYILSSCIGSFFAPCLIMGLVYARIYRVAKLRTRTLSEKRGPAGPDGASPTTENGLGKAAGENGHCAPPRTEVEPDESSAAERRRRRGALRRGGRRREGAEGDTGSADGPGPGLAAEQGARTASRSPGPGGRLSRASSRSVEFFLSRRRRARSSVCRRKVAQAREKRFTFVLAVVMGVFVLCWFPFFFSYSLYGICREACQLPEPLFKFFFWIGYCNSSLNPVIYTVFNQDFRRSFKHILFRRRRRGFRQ
T1 sequence (P19328 whole entry): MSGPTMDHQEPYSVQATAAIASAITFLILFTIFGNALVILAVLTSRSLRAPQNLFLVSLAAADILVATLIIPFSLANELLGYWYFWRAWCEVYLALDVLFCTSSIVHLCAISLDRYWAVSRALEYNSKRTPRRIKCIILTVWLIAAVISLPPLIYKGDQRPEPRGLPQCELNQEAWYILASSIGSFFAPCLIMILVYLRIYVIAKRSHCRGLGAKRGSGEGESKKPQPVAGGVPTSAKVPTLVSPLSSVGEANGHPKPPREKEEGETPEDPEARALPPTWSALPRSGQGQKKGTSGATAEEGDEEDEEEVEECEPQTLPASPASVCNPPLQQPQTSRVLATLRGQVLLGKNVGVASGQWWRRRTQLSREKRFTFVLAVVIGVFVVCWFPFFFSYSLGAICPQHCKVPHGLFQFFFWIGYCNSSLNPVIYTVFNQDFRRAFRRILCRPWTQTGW
T1 sequence (P22909 whole entry): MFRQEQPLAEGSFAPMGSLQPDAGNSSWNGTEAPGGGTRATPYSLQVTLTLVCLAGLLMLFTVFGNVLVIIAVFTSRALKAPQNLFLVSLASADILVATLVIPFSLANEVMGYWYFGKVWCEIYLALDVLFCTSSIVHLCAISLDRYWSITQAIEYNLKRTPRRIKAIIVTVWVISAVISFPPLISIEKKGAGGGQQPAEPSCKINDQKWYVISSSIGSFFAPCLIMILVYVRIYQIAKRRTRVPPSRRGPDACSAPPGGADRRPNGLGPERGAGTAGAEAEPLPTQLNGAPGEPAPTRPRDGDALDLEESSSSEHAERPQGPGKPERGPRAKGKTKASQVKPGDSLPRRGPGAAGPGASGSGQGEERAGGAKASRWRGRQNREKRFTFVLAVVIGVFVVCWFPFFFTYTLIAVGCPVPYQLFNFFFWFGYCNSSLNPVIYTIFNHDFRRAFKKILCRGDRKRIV
Procedure, shortened: (§2)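 Rat frontal cortex membranes at about 500 µg/mL protein, labelled with [3H]rauwolscine in Tris buffer pH 7.4 containing 10 mM EDTA. Nonspecific binding set by 10 µM phentolamine. 30 °C for 30 min, then filtration and scintillation counting, in triplicate.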

[3] = molecular target: T2, Adrenergic receptor alpha-1 (Rattus norvegicus, UniProt P15823+P23944+P43140); assay: Alpha-1 adrenergic receptor binding affinity in rat brain membranes; type: cell membranes
T2 sequence (P15823 whole entry): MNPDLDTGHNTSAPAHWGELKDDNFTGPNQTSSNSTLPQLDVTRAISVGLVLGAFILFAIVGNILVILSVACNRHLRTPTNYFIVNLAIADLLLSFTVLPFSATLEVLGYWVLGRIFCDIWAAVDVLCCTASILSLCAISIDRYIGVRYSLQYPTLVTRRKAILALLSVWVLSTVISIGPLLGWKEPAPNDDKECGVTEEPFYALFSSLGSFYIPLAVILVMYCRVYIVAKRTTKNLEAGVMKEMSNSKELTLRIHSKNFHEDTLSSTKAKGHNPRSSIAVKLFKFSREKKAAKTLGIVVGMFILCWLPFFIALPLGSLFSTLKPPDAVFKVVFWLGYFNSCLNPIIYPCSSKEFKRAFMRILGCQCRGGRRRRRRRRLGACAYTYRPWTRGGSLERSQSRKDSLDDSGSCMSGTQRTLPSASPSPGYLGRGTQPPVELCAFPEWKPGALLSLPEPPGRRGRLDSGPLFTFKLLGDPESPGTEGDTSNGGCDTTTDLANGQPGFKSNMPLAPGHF
T2 sequence (P23944 whole entry): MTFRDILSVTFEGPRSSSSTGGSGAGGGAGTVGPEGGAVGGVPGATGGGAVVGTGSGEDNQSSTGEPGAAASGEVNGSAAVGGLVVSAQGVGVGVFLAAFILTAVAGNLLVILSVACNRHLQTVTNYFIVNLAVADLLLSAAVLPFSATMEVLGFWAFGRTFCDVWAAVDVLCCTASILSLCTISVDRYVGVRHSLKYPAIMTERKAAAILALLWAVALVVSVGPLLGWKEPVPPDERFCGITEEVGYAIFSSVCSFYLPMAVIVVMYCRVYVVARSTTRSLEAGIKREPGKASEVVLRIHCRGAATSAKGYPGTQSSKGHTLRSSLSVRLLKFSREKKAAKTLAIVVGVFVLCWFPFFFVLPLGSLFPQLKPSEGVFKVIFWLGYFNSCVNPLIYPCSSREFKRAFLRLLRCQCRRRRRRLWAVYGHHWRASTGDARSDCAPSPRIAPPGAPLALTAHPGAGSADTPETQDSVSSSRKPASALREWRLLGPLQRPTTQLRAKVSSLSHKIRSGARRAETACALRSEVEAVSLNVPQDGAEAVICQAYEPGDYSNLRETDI
T2 sequence (P43140 whole entry): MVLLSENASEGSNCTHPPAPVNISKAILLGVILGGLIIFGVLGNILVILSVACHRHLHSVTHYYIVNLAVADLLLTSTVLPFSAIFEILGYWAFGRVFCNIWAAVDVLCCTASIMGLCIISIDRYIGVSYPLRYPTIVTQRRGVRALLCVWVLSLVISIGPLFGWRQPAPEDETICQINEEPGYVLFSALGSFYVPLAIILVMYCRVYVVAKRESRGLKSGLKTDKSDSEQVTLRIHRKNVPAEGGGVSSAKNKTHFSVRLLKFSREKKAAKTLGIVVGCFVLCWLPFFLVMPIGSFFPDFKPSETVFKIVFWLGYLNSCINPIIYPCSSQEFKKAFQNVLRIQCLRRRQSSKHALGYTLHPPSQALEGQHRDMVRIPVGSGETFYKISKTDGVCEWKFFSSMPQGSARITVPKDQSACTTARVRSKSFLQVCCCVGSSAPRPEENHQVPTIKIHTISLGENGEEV
Procedure, shortened: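 Rat frontal cortex membranes, washed in 50 mM Tris-HCl/10 mM MgCl2 pH 7.4, at about 300 µg/mL protein. Labelled with 0.1 nM [3H]prazosin in the same buffer. Nonspecific binding set by 10 µM phentolamine. 30 °C for 30 min, then filtration and scintillation counting, in triplicate.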

[4] = molecular target: T3, Adrenergic receptor alpha-2 (Homo sapiens, UniProt P08913+P18825+P18089); assay: Alpha-2 adrenergic receptor antagonistic activity in human blood platelets.; type: functional, tissue-based
T3 sequence (P08913 whole entry): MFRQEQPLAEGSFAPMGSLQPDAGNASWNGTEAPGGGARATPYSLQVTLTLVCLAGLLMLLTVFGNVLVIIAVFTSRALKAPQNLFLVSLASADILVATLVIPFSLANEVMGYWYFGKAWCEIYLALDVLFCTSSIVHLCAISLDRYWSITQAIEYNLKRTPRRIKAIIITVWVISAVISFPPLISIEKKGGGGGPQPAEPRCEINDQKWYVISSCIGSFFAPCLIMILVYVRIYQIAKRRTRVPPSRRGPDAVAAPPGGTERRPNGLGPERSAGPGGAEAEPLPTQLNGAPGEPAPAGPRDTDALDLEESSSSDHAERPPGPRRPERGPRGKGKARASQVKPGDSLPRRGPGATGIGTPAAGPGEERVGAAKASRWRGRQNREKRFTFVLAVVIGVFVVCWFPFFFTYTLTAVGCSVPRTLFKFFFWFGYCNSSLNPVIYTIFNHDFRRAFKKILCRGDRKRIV
T3 sequence (P18825 whole entry): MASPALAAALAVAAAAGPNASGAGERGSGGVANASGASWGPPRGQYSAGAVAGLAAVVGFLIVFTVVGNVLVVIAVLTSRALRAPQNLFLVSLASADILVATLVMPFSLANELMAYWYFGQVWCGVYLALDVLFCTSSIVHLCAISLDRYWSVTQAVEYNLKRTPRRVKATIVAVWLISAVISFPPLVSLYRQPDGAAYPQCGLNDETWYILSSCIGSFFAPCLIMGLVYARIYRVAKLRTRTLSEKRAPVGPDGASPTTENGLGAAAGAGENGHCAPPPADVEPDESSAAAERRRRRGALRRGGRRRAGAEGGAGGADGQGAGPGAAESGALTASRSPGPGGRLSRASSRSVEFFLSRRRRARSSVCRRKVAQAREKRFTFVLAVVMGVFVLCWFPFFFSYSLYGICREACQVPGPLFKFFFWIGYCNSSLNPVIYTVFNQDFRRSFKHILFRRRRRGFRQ
T3 sequence (P18089 whole entry): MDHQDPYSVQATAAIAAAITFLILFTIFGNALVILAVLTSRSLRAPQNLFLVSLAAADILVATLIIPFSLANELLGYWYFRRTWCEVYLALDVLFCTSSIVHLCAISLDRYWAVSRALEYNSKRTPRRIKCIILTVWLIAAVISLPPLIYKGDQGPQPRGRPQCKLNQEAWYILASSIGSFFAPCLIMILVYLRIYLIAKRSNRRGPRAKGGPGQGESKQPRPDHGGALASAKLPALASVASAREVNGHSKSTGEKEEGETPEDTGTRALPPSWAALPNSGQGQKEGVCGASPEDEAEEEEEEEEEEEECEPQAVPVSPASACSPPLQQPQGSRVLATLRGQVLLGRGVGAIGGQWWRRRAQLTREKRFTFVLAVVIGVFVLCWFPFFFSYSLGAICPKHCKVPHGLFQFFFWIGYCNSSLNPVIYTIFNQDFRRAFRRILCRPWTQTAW
Procedure, shortened: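 Human platelet-rich plasma pretreated with 1 mM aspirin. Inhibitor at various concentrations added 1 min before epinephrine (30-100 µM).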

[5] = Selectivity ratio of Ki of alpha-1 adrenergic receptor to alpha-2 receptor
[6] = molecular target: T4, Adrenergic receptor alpha-1 (Rattus norvegicus) (UniProt P15823+P23944+P43140); assay: Agonistic activity against Alpha-1 adrenergic receptor in rat aorta expressed as percent maximal analog response relative to phenylephrine as 100%; type: functional, tissue-based
Procedure, shortened: (§3)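 Aorta from rats of 150-300 g, either sex. Tissue checked with 30 nM phenylephrine, then a cumulative phenylephrine curve. After 90 min the test agent was added cumulatively. Contraction expressed as % of the maximum to 1 µM phenylephrine (= 100%). EC50 is the molar 50% effective concentration; Emax is the maximal response relative to phenylephrine.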

[7] = molecular target: T4, Adrenergic receptor alpha-1 (Rattus norvegicus); assay: Antagonistic activity against Alpha-1 adrenergic receptor in rat aorta; type: functional, tissue-based
Procedure, shortened: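 Rat aorta rings (rats 150-300 g, either sex) contracted by cumulative phenylephrine, with and without the antagonist. KB = [B]/(DR − 1), where DR is the dose ratio in the presence and absence of the antagonist.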

[8] = molecular target: T2, Adrenergic receptor alpha-1; assay: 50% Molar effective concentration for agonistic activity against Alpha-1 adrenergic receptor in rat aorta; type: functional, tissue-based; procedure, shortened: as §3
[9] = Antagonistic activity against alpha2 adrenoceptor in human blood platelets expressed as IC50(medetomidine)/IC50(analog); type: functional
Procedure, shortened: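 Human platelet-rich plasma; inhibitor at various concentrations added 1 min before triggering aggregation with epinephrine (30-100 µM); aspirin 1 mM routinely added to study the primary-wave aggregation response.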

[10] = molecular target: T3, Adrenergic receptor alpha-2; assay: Antagonistic activity against Alpha-2 adrenergic receptor in human blood platelets; type: functional, tissue-based
Procedure, shortened: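 Human platelet-rich plasma pretreated with 1 mM aspirin. Inhibitor at various concentrations added 1 min before epinephrine (30-100 µM). Primary-wave aggregation measured; IC50 is the molar 50% inhibitory concentration.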

[11] = molecular target: T1, Adrenergic receptor alpha-2; assay: Alpha-2 adrenergic receptor binding affinity was tested against membrane preparations of rat brain.; procedure, shortened: as §2
[12] = Alpha 2 antagonistic adrenoceptor activity in human blood platelets Potency ratio: IC50(medetomidine)/IC50(analog); type: functional; procedure, shortened: as §1

| Structure (SMILES) | Ki [2] [nM] | Ki [3] [nM] | IC50 [4] [nM] | Ratio [5] | Ki [11] [nM] | further results |
| --- | --- | --- | --- | --- | --- | --- |
| c1cc2c3c(cccc3c1)C(c1c[nH]cn1)CC2 (stereo unspecified) | 33 | 55 | 14300 | 1.67 |  | Potency ratio [1]: 0.2; Emax [6]: 38% |
| C/C=C(\c1c[nH]cn1)c1cccc2ccccc12 | 1890 | 57 | 215400 | 0.03 |  | Kb [7]: 3390 nM; Potency ratio [1]: 0.01 |
| CC(c1c[nH]cn1)c1cccc2ccccc12 (stereo unspecified) | 13 | 224 |  | 17.2 |  | EC50 [8]: 153 nM; Potency ratio [9]: 0.69; IC50 [10]: 4300 nM; Emax [6]: 39% |
| CCC(c1c[nH]cn1)c1cccc2ccccc12 (stereo unspecified) | 165 | 574 |  | 3.48 |  |  |
| Cc1cccc(C(C)c2c[nH]cn2)c1C (stereo unspecified) [MEDETOMIDINE] |  |  |  |  | 25 |  |
| c1ccc2c3c(ccc2c1)CCCC3c1c[nH]cn1 (stereo unspecified) |  | 655 | 97700 |  | 1449 | Kb [7]: 136 nM; Potency ratio [12]: 0.03 |
| C[C@H](N)[C@H](O)c1ccc(O)c(O)c1 [LEVONORDEFRIN] |  | 9221 |  |  | 205 |  |
| C/C=C(/c1c[nH]cn1)c1cccc2ccccc12 | 1474 | 387 |  | 0.26 |  |  |
| C=C(c1c[nH]cn1)c1cccc2ccccc12 | 122 | 1734 |  | 14.2 |  |  |
